STAT3 blocker – STAT3 signaling inhibition; U3A cells, IL-6 STAT3-luciferase reporter, luminescence; host cell line lacks STAT1; inhibition, % at 5.5 µM; 190,000 compounds, 0.89% hits;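 active = inhibition above the mean inhibition across all screened compounds plus 3 SD, cut at about 44% in these data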;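 note: 0% = DMSO only wells and 100% = 100 µM nifuroxazide control wells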
STAT3 act-1 – STAT3 signaling activation | U3A cells, IL-6 STAT3-luciferase reporter, luminescence; 100% = signal with IL-6 EC80 alone | activation (% of control), % at 5.6 µM | 190,000 compounds, 0.91% hits;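 active = activation above the screen-wide mean of compound activation plus 3 SD, cut at about 130% in these data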;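 note: 0% = background luminescence of wells with medium and substrate only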
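Material: human U3A cells carrying STAT3-luciferase construct. Measured by: reporter luminescence signal. Timing: compound 1 h, then IL-6 6 h at 37 °C.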
STAT1 act-1 – activators of IFN-gamma induced STAT1 signaling. activation (% of control), % at 5.5 µM. 200,000 compounds, 2.6% hits. NIH 3T3 STAT1-luciferase reporter, luminescence; 100% = IFN-gamma alone, no compound;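 active = activation above the screen-wide mean activation plus 3 SD, cut at about 130% in these data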;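 note: raw ratio to IFN-gamma control signal so 100% means no change and 0% no light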
STAT1 inh – inhibitors of IFN-gamma induced STAT1 signaling | NIH 3T3 STAT1-luciferase reporter, luminescence | inhibition, % at 5.5 µM | 200,000 compounds, 0.35% hits | AID 920;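 active = inhibition above a set limit, the mean inhibition across all tested compounds plus 3 SD, cut at about 34% in these data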;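 note: 0% = IFN-gamma with DMSO and 100% = IFN-gamma with 300 µM nifuroxazide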
STAT3 act-2 – confirmation of STAT3 signaling activators; shares compounds with STAT3 act-1; U3A STAT3-luciferase reporter, IL-6 potentiation, luminescence; U3A cells lack STAT1; 100 means same as IL-6 alone; potentiation (% of control), % at 5.7 µM; 1,200 compounds, 64% hits;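 active = percent activation of the STAT3 luciferase reporter above a set limit taken from the earlier primary screen, cut at about 130% in these data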;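 note: 0% = background signal of medium plus substrate and 100% = median of IL-6 with DMSO wells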
NFkB act 2 – NF-kappaB activation in STAT3 activator counter-screen; shares compounds with STAT3 act-1; human cells, NF-kappaB reporter activation; activation (% of control), % at 5.7 µM; 1,200 compounds, 11% hits; AID 1309; in the data active = activation above about 120%;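 note: reporter induced by TNF-alpha stimulation; 100% = median of stimulated DMSO wells and 0% = no signal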
STAT1 act-2 – STAT1 activation in STAT3 activator counter-screen; 1,200 compounds, 13% hits; activation (% of control), % at 5.7 µM; NIH 3T3 STAT1-luciferase reporter, IFN-gamma, luminescence; shares compounds with STAT3 act-1;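 active = activation above the solvent-only control well mean plus 3 SD, set per screening run, cut at about 120% in these data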;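 note: 100% = IFN-gamma with DMSO median signal so 100% means no change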
The depositor's hits bear a star; nt = not tested or not shown; ! = a repeat was not active. Hits are enriched below; roughly 4.3% of the tested compounds scored in any of these assays.

SMILES	STAT3 blocker	STAT3 act-1	STAT1 act-1	STAT1 inh	STAT3 act-2	NFkB act 2	STAT1 act-2
Cc1cccc(C)c1NC(=O)C(NC(=O)CN1C(=O)c2ccccc2C1=O)c1ccccc1 (stereo unspecified)	-2	103	99	1	nt	nt	nt
COc1ccc(OCC(=O)N2CCN(S(=O)(=O)c3ccccc3[N+](=O)[O-])CC2)cc1	4	100	94	5	nt	nt	nt
Nc1ccccc1Sc1nc2ccccc2[nH]1	-34	136*	90	10	159*	117	102
COc1cccc(C(=O)NCc2ccc(-c3nc4ccccc4s3)cc2)c1	12	95	114	-16	nt	nt	nt
CCOc1cc(-c2ccc(N)c(OCC)c2)ccc1N	-61	155*	98	2	136*	102	98
O=C(CCSCc1ccccc1F)NCc1cccnc1	4	107	110	-12	nt	nt	nt
CCn1c(=O)c(C(=O)Nc2ccccc2C)c(O)c2ccccc21	-44	140*	106	-8	141*	111	115
Cc1[nH]n(-c2ccccc2)c(=O)c1N=Nc1cccc(S(=O)(=O)N2CCOCC2)c1	2	94	105	-5	nt	nt	nt
CC(=O)n1c2c(c3ccccc31)OC(N)=C(C#N)C2c1cccc(Cl)c1Cl (stereo unspecified)	-48	141*	96	4	141*	104	89
O=C(NCc1cccs1)c1ccc(N2CCCC2=O)cc1	5	101	106	-7	nt	nt	nt
CCSc1nc2sc3c(c2c(=O)[nH]1)CCc1ccccc1-3	-46	144*	101	-1	152*	109	94
CCSc1nc2ccccc2[nH]1	-4	106	99	1	nt	nt	nt
COCc1cc(=O)n2c(-c3ccccc3OC)n[nH]c2n1	-49	145*	107	-6	159*	106	101
Cc1nnc(NC(=O)c2oc3c(ccc4ccccc43)c2C)s1	-59	150*	107	-8	146*	106	102
COC(=O)C1C(c2ccc(OC)cc2)C(C(=O)OC)S(=O)(=O)C(CCN2CCCCC2)S1(=O)=O (stereo unspecified)	-4	106	101	-2	nt	nt	nt
Cc1ccc(NC(=O)C2CC(=O)n3ncnc3N2)cc1C (stereo unspecified)	13	93	95	7	nt	nt	nt
O=C(CNS(=O)(=O)c1ccccc1)NCC(=O)OCc1ccc(C(=O)c2ccccc2)cc1	-5	103	103	-3	nt	nt	nt
COc1ccc(-n2c(N)c(-c3nc4ccccc4n3C)sc2=S)cc1	-55	148*	100	1	173*	106	110
CN(C)c1ccc(P(=O)(Nc2ccc([N+](=O)[O-])cc2)N2CCOCC2)c(NC(=O)c2cccs2)c1 (stereo unspecified)	-54	140*	105	-5	149*	101	104
CCN(CC)C(=O)CC(c1ccc(F)cc1)c1ccc(OC(C)C)cc1 (stereo unspecified)	-10	104	100	0	nt	nt	nt
O=C(Nc1nnc(CC(=O)N2CCOCC2)s1)c1cccs1	-53	147*	96	1	98	106	106
Cc1ccc(C(=O)Nc2onc(C)c2C#N)cc1	-1	106	107	-8	nt	nt	nt
Cn1c(C(=O)N2CCCC(C(=O)O)C2)cc2sccc21 (stereo unspecified)	-2	106	100	0	nt	nt	nt
Cc1cc(NC(=O)CSc2nc3c([nH]c4ccccc43)c(=O)n2-c2cccc(C(F)(F)F)c2)no1	-49	148*	91	10	138*	105	85
Cc1cc2nc(C)n(CCCNC(=O)Nc3cccc4ccccc34)c2cc1C	17	84	87	14	nt	nt	nt
SMILES	STAT3 blocker	STAT3 act-1	STAT1 act-1	STAT1 inh	STAT3 act-2	NFkB act 2	STAT1 act-2
CCN(CC)c1ccc(NC(=O)c2ccccc2)cc1S(=O)(=O)Nc1ccccc1OC	-5	106	104	-5	nt	nt	nt
COc1cc(/C=N/Nc2snc(SC)c2C#N)ccc1O	-48	148*	91	10	136*	96	89
O=C(Nc1ccccc1N1CCCC1)c1cc2ccccc2o1	-60	152*	123	-25	140*	124*	134*
C=CCOC(=O)Nc1c(C(=O)OC)[nH]c2ccccc12	-45	148*	86	15	150*	105	93
COc1ccc(C(=O)Nc2ccc(NC(=O)c3cccs3)cc2)cc1Cl	14	90	103	-4	nt	nt	nt
O=C(Nc1cccc([N+](=O)[O-])c1)c1ccncc1	-3	105	107	-8	nt	nt	nt
CCOC(=O)c1c(C)oc2c1cc(O)c1ccccc12	-48	145*	100	0	152*	101	97
CCN1CCCC1CNC(=O)C(=O)NCCc1ccc(OC)c(OC)c1 (stereo unspecified)	3	103	103	-5	nt	nt	nt
Cc1ccc(C(=O)Oc2cc(-c3ccccc3)no2)cc1	9	98	102	-2	nt	nt	nt
CC(=O)Nc1cccc(C(=O)NC(C)c2ccc(S(N)(=O)=O)cc2)c1 (stereo unspecified)	-51	148*	100	0	125	107	93
CCCCNC(=S)N(C)/N=C/c1ccc(OCc2ccc(C(=O)OC)cc2)c(OC)c1	-5	107	106	-7	nt	nt	nt
COC(=O)c1[nH]c2ccccc2c1NC(=O)Oc1ccccc1	-58	159*	97	3	160*	111	115
Cc1sc2ncnc(NCC3CCCO3)c2c1C (stereo unspecified)	26	81	82	19	nt	nt	nt
CN(C)S(=O)(=O)c1cccc(NC(=O)CCNC(=O)c2ccccc2Cl)c1	8	93	99	1	nt	nt	nt
Cc1nnc(SCc2ccc([N+](=O)[O-])cc2)o1	19	88	100	0	nt	nt	nt
COc1ccc(/C=C/C(=O)c2cc(F)ccc2OC(=O)c2ccccc2C)cc1OC	-48	143*	100	1	103	156*	102
Cc1cc(-c2ccc(Cl)cc2)c(C#N)c(N)n1	-57	148*	88	7	140*	102	107
CCc1nc(C)cn1S(=O)(=O)c1cc(C)c(OC)cc1C	18	92	93	7	nt	nt	nt
CCOC(=O)c1[nH]c2ccccc2c1NC(=S)Nc1cccc(C)c1C	-74	164*	87	14	156*	111	91
CCOc1ccc(-n2c(N)c(-c3nc4ccccc4[nH]3)sc2=S)cc1	17	90	99	1	nt	nt	nt
CCOC(=O)c1ccc(N2C(=O)C(CC(N)=O)N(CCc3ccc(OC)c(OC)c3)C2=S)cc1 (stereo unspecified)	0	104	103	-7	nt	nt	nt
Cc1ccc(OCC(=O)Nc2ccc(N3CCN(C(=O)c4ccco4)CC3)cc2)cc1	2	99	94	7	nt	nt	nt
COc1cc(-c2nc3ccccc3s2)ccc1O	-48	141*	104	-4	135*	94	121*
Cc1ccc(NC(=O)c2cc(N3CCOCC3)nc3ccccc23)cc1	-54	153*	97	3	146*	102	97
Cc1cc(NC(=O)CN2CCOCC2)n(-c2nc3ccccc3s2)n1	-77	165*	99	1	146*	102	99
